Results published in ChEMBL document CHEMBL1151735, “Further studies with the 2-amino-1,3-thiazol-4(5H)-one class of 11beta-hydroxysteroid dehydrogenase type 1 inhibitors: reducing pregnane X receptor activity and exploring activity in a monkey pharmacodynamic model” (J Med Chem, 2008).
Calls of active or inactive are those of the source. The calls are words filed in the database; no cut-off is given here.

Experiments:
[1] = molecular target: T1, 11-beta-hydroxysteroid dehydrogenase 1 (Homo sapiens, UniProt P28845); experiment: Inhibition of human recombinant 11beta-HSD1 expressed in Escherichia coli using [3H]cortisone by scintillation proximity assay
[2] = Inhibition of monkey recombinant 11beta-HSD1 expressed in Escherichia coli using [3H]cortisone by scintillation proximity assay; set-up: species or system Macaca mulatta
[3] = AUC (0 to infinity) in mouse at 10 mg/kg, po; type: ADME, organism-based; set-up: dose 10 mg/kg, route oral, time infinity; settings: plasma
[4] = AUC (0 to infinity) in rat at 5 mg/kg, po; type: ADME, organism-based; set-up: time infinity, dose 5 mg/kg, route oral; settings: plasma
[5] = Half life in mouse at 2 mg/kg, iv; type: ADME, organism-based; set-up: dose 2 mg/kg, route intravenous; settings: in vivo
Hepatocyte [6] = experiment: Induction of CYP3A4 in cryopreserved human hepatocytes from female NPV donars with history of tobacco and substance usage assessed as mRNA expression at 20 uM relative to 20 uM rifampin; type: functional
[7] = Oral bioavailability in monkey at 10 mg/kg; type: ADME, organism-based, Macaca mulatta; settings: rhesus monkey, in vivo
Cynomolgus monkey [8] = experiment: Inhibition of 11beta-HSD1 in mesenteric fat of cynomolgus monkey assessed as conversion of [3H]cortisone to [3H]cortisol at 30 mg/kg, po after 2 hrs; type: functional, organism-based; set-up: dose 30 mg/kg; settings: Macaca fascicularis
Summary of the method: (§1)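 Male cynomolgus monkeys, at least four per group, given a single nasal-gastric dose in 1% Tween 80/47.5% Ora-Plus/51.5% water. Plasma and mesenteric fat taken 2 h post-dose and snap-frozen. About 50 mg fat pieces, in triplicate, incubated 1 h at 37 °C in KRP buffer pH 7.4 containing 3H-cortisone. 3H-cortisol in the medium quantified by SPA with anti-cortisol antibody beads.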

[9] = Oral bioavailability in rat at 5 mg/kg; type: ADME, organism-based; settings: in vivo
[10] = Fraction unbound in cynomolgus monkey plasma protein; type: ADME, cell-free, Macaca fascicularis
[11] = Clearance in monkey at 2 mg/kg, iv and 10 mg/kg, po; type: ADME, organism-based, Macaca mulatta; settings: rhesus monkey, in vivo
Hepatocyte [12] = experiment: Induction of CYP3A4 in cryopreserved human hepatocytes from male DJV donars with no adverse medical history or substance or alcohol abuse assessed as mRNA expression at 20 uM relative to 20 uM rifampin; type: functional
[13] = Clearance in dog at 2 mg/kg, iv and 5 mg/kg, po; type: ADME, organism-based, Canis lupus familiaris; settings: in vivo
Summary of the method: (§2)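 Dog PK: intravenous 2 mg kg^-1 in 10% dimethylacetamide, 23% water, 67% PEG 400; oral 5 mg kg^-1 in 1% Tween 80, 47.5% OraPlus, 51.5% water.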

[14] = molecular target: T2, 11-beta-hydroxysteroid dehydrogenase 1 (Mus musculus, UniProt P50172); experiment: Inhibition of mouse recombinant 11beta-HSD1 expressed in Escherichia coli using [3H]cortisone by scintillation proximity assay
Summary of the method: (§3)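 Purified enzyme expressed in E. coli, dog at 20 nM final and mouse at 5 nM. [3H]cortisone 100 nM, NADPH 200 µM, in 50 mM Tris-HCl, 1 mM EDTA, pH 7.2. 1 h at room temperature, then stopped with 18β-glycyrrhetinic acid. Anticortisol antibody and antimouse SPA beads added for 30 min; read by scintillation counting. Ki derived.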

[15] = Half life in rat at 2 mg/kg, iv; type: ADME, organism-based; set-up: dose 2 mg/kg, route intravenous; settings: in vivo
Cytochrome P450 3A4 [16] = molecular target: T3, Cytochrome P450 3A4 (Homo sapiens, UniProt P08684); experiment: Induction of CYP3A4 activity in cryopreserved human hepatocytes from female NPV donars with history of tobacco and substance usage at 20 uM relative to 20 uM rifampin
Cynomolgus monkey [17] = experiment: Inhibition of 11beta-HSD1 in mesenteric fat of cynomolgus monkey assessed as conversion of [3H]cortisone to [3H]cortisol at 3 mg/kg, po after 2 hrs; type: functional, organism-based; set-up: dose 3 mg/kg; settings: Macaca fascicularis; summary of the method: as §1
[18] = Volume of distribution at steady state in rat at 2 mg/kg, iv and 5 mg/kg, po; type: ADME, organism-based; settings: in vivo, read-out: Vdss
[19] = Clearance in rat at 2 mg/kg, iv and 5 mg/kg, po; type: ADME, organism-based; settings: in vivo
Cynomolgus monkey [20] = experiment: Plasma concentration in cynomolgus monkey at 30 mg/kg, po; type: ADME, organism-based, Macaca fascicularis; set-up: dose 30 mg/kg, route oral; settings: in vivo
Summary of the method: (§4)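 Male cynomolgus monkeys, at least four per group, given a single nasal-gastric dose in 1% Tween 80, 47.5% Ora-Plus, 51.5% water. Plasma collected 2 h post-dose and snap-frozen.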

[21] = AUC (0 to infinity) in dog at 5 mg/kg, po; type: ADME, organism-based, Canis lupus familiaris; set-up: time infinity, dose 5 mg/kg, route oral; settings: plasma
[22] = Inhibition of monkey 11beta-HSD1 expressed in CHO cells assessed as conversion of cortisone to cortisol by ELISA; type: cell-based, Macaca mulatta
Summary of the method: (§5)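 CHO cells stably overexpressing the species 11β-HSD1, 30000 per well, seeded 1 day before. Rinsed in HEPES glucose buffer pH 7.4 with 0.1% DMSO. Compound 0.1 nM–10 µM final, 60 min at 37 °C. Cortisone then added (100 nM final) at 37 °C: mouse 45 min, dog 1.5 h, rat and monkey 2 h. Cortisol measured by ELISA.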

[23] = molecular target: T4, 11-beta-hydroxysteroid dehydrogenase 1 (Rattus norvegicus, UniProt P16232); experiment: Inhibition of rat recombinant 11beta-HSD1 expressed in Escherichia coli using [3H]cortisone by scintillation proximity assay
[24] = Oral bioavailability in mouse at 10 mg/kg; type: ADME, organism-based; settings: in vivo
[25] = Volume of distribution at steady state in mouse at 2 mg/kg, iv and 10 mg/kg, po; type: ADME, organism-based; settings: in vivo, read-out: Vdss
[26] = molecular target: T4, 11-beta-hydroxysteroid dehydrogenase 1; experiment: Inhibition of rat 11beta-HSD1 expressed in CHO cells assessed as conversion of cortisone to cortisol by ELISA; type: cell-based; summary of the method: as §5
[27] = Oral bioavailability in dog at 5 mg/kg; type: ADME, organism-based, Canis lupus familiaris; settings: in vivo
[28] = Volume of distribution at steady state in dog at 2 mg/kg, iv and 5 mg/kg, po; type: ADME, organism-based, Canis lupus familiaris; settings: in vivo, read-out: Vdss; summary of the method: as §2
[29] = molecular target: T5, 11-beta-hydroxysteroid dehydrogenase type 1 (Canis lupus familiaris, UniProt Q5XX84); experiment: Inhibition of dog 11beta-HSD1 expressed in CHO cells assessed as conversion of cortisone to cortisol by ELISA; type: cell-based; summary of the method: as §5
[30] = Half life in dog at 2 mg/kg, iv; type: ADME, organism-based, Canis lupus familiaris; set-up: dose 2 mg/kg, route intravenous; settings: in vivo; summary of the method: as §2
[31] = Clearance in mouse at 2 mg/kg, iv and 10 mg/kg, po; type: ADME, organism-based; settings: in vivo
[32] = molecular target: T5, 11-beta-hydroxysteroid dehydrogenase type 1; experiment: Inhibition of dog recombinant 11beta-HSD1 expressed in Escherichia coli using [3H]cortisone by scintillation proximity assay; summary of the method: as §3
Cytochrome P450 3A4 [33] = molecular target: T3, Cytochrome P450 3A4; experiment: Induction of CYP3A4 activity in cryopreserved human hepatocytes from male DJV donars with no adverse medical history or substance or alcohol abuse at 20 uM relative to 20 uM rifampin
[34] = molecular target: T2, 11-beta-hydroxysteroid dehydrogenase 1; experiment: Inhibition of mouse 11beta-HSD1 expressed in CHO cells assessed as conversion of cortisone to cortisol by ELISA; type: cell-based; summary of the method: as §5
[35] = molecular target: T1, 11-beta-hydroxysteroid dehydrogenase 1; experiment: Inhibition of human 11beta-HSD1 expressed in CHO cells assessed as conversion of cortisone to cortisol by ELISA; type: cell-based
[36] = molecular target: T6, Nuclear receptor subfamily 1 group I member 2 (Homo sapiens, UniProt O75469); experiment: Transactivation of human PXR transfected in HEK cells at 20 uM by luciferase reporter gene assay relative to 12.5 uM rifampin; type: cell-based; settings: hek293, 20 µM
T6 sequence (O75469 whole entry): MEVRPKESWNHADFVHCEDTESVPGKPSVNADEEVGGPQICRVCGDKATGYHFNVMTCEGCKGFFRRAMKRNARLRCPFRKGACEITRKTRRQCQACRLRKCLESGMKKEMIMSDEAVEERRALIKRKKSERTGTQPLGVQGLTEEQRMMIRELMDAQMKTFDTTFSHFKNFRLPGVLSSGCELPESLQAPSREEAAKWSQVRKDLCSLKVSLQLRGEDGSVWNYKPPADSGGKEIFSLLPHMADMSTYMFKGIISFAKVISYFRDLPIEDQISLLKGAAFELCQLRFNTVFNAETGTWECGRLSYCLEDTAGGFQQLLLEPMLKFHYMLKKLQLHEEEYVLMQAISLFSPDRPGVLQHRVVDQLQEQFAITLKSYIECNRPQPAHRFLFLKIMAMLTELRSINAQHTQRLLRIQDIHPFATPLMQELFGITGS
Summary of the method: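 HEK cells transfected with human PXR fused to a firefly luciferase reporter. Luciferase activity is expressed as percent of the 12.5 µM rifampin response. Run in triplicate; SEM reported.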

[37] = AUC (0 to infinity) in monkey at 10 mg/kg, po; type: ADME, organism-based, Macaca mulatta; set-up: time infinity, dose 10 mg/kg, route oral; settings: rhesus monkey, plasma
[38] = Half life in monkey at 2 mg/kg, iv; type: ADME, organism-based, Macaca mulatta; set-up: dose 2 mg/kg, route intravenous; settings: rhesus monkey, in vivo
Cynomolgus monkey [39] = experiment: Plasma concentration in cynomolgus monkey at 3 mg/kg, po; type: ADME, organism-based, Macaca fascicularis; set-up: dose 3 mg/kg, route oral; settings: in vivo; summary of the method: as §4
[40] = Volume of distribution at steady state in monkey at 2 mg/kg, iv and 10 mg/kg, po; type: ADME, organism-based, Macaca mulatta; settings: rhesus monkey, in vivo, read-out: Vdss

T2 sequence (P50172 whole entry): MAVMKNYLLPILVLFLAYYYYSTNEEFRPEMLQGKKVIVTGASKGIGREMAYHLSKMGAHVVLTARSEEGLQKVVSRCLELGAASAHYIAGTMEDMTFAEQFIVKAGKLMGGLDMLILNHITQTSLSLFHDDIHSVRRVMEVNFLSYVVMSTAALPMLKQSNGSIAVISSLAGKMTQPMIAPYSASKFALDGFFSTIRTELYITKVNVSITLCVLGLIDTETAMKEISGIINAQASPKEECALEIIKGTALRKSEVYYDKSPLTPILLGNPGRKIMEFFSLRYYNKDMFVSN
T3 sequence (P08684 whole entry): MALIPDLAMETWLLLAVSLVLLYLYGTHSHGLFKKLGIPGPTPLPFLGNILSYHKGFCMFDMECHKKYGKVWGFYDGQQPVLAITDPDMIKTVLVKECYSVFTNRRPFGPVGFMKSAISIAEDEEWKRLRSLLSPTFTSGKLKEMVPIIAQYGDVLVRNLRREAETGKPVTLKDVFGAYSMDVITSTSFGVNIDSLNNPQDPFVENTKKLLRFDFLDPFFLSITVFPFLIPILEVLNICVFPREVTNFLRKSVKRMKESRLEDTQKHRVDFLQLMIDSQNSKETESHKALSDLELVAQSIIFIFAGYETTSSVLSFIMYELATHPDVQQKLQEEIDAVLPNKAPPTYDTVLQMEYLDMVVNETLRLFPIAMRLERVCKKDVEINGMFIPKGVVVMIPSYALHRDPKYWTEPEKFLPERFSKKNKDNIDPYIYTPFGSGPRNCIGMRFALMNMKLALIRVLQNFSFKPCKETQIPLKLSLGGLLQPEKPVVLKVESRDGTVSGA
T5 sequence (Q5XX84 whole entry): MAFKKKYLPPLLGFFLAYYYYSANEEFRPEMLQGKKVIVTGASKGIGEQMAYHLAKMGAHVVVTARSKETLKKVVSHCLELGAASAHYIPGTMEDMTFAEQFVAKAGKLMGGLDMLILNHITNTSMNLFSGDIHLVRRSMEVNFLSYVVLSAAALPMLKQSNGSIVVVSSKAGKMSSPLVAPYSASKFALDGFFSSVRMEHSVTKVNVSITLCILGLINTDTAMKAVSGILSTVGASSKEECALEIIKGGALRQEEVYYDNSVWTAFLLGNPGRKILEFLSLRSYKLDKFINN
T4 sequence (P16232 whole entry): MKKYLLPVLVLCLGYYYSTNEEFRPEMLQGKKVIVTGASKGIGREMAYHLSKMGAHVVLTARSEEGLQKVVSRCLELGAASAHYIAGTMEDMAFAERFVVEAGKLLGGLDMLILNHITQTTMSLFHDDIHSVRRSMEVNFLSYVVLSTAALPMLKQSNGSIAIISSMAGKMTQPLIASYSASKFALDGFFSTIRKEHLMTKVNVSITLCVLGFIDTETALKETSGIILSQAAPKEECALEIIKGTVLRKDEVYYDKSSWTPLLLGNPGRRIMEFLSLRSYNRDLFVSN
T1 sequence (P28845 whole entry): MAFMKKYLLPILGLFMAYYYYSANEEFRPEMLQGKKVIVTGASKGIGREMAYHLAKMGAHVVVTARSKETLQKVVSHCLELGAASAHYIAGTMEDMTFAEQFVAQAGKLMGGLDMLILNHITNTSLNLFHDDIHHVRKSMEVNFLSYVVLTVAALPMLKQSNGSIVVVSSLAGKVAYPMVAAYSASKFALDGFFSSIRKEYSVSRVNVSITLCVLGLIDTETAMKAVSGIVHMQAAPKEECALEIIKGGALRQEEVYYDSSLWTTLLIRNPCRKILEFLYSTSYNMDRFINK

C[C@H](NC1=NC(=O)[C@](C)(C(C)(C)O)S1)c1ccc(F)cc1
Ki [1]: 35 nM | Ki [2]: 48 nM | AUC(0-inf) [3]: 6500 ng·h/mL | AUC(0-inf) [4]: 9200 ng·h/mL | half-life [5]: 3.3 h | Activity (Hepatocyte [6]): 13% | bioavailability [7]: 65% | Activity (Cynomolgus monkey [8]): Active | bioavailability [9]: 56% | fraction unbound [10]: 0.108 | clearance [11]: 20 mL/min/kg | Activity (Hepatocyte [12]): 45% | clearance [13]: 1.42 mL/min/kg | Ki [14]: 100 nM | half-life [15]: 5.6 h | Activity (Cytochrome P450 3A4 [16]): 10% | Activity (Cynomolgus monkey [17]): Active | Vd [18]: 2.5 L/kg | clearance [19]: 5.17 mL/min/kg | concentration (Cynomolgus monkey [20]): 26 µM | AUC(0-inf) [21]: 54000 ng·h/mL | IC50 [22]: 42 nM | Ki [23]: 300 nM | bioavailability [24]: 100% | Vd [25]: 1.4 L/kg | IC50 [26]: 340 nM | bioavailability [27]: 91% | Vd [28]: 0.88 L/kg | IC50 [29]: 45 nM | half-life [30]: 7.3 h | clearance [31]: 26.7 mL/min/kg | Ki [32]: 12 nM | Activity (Cytochrome P450 3A4 [33]): 17% | IC50 [34]: 140 nM | IC50 [35]: 34 nM | Activity [36]: 6% | AUC(0-inf) [37]: 5700 ng·h/mL | half-life [38]: 2.2 h | concentration (Cynomolgus monkey [39]): 4.9 µM | Vd [40]: 1.9 L/kg
